This is an account of results in ChEMBL document CHEMBL1155278, “3,4-Diaryl-isoxazoles and -imidazoles as potent dual inhibitors of p38alpha mitogen activated protein kinase and casein kinase 1delta” (J Med Chem, 2009).

Test [1] relates to Casein kinase I isoform delta (Rattus norvegicus), Q06486 [M82F]. To be noted: 5 nM.
The target in test [2] is T1, Serine/threonine-protein kinase Nek2 (Homo sapiens) (UniProt P51955).
T1 sequence (whole entry): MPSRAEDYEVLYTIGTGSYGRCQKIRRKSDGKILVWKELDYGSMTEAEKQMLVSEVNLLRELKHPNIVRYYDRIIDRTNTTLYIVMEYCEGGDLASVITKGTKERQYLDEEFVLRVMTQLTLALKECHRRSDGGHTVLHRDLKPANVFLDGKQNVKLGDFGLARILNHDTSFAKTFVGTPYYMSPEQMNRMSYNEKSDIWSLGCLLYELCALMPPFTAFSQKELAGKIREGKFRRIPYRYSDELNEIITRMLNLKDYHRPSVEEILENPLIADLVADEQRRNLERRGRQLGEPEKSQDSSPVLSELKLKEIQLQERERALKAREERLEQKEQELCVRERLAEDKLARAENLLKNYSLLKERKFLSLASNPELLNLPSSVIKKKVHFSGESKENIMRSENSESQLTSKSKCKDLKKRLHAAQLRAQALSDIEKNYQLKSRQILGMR
Description: Inhibition of NEK2a assessed as residual activity at 0.1 uM by Cherenkov counting relative to control in presence of 50 uM ATP. The method in brief:
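Single-concentration selectivity screen at 0.1 μM against a panel of 76 protein kinases. Each kinase was run at an ATP level approximating its Km for ATP. Output is mean residual activity as % of the control assay without compound, n = 3 ± SD.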

Test [3] is described as follows: Cell cycle arrest in human AC1-M88 cells assessed as accumulation at S phase at 0.38 uM after 48 hrs by propidium iodide staining-based FACS analysis. Type of test: functional.
For test [4], the target named is T2, Casein kinase I isoform delta (Homo sapiens, UniProt P48730). Description: Inhibition of recombinant CK1delta kinase domain at 5 nM by ATP competitive binding assay.
Target sequence in this assay (P48730 whole entry, looked up, the tested form may be a part, canonical isoform): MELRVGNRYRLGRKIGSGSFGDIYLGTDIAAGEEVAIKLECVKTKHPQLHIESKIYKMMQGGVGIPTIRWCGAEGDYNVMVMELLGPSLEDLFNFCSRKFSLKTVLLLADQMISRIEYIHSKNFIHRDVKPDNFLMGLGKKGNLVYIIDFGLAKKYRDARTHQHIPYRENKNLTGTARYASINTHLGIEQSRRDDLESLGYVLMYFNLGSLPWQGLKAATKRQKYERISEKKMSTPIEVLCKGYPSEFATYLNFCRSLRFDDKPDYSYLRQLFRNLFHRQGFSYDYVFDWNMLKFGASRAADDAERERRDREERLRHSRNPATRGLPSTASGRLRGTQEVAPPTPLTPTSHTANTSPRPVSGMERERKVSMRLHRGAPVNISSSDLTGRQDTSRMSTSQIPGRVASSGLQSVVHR
The nature of test [5]: Cell cycle arrest in human AC1-M88 cells assessed as accumulation at G2 phase at 0.38 uM after 48 hrs by propidium iodide staining-based FACS analysis. Type of test: functional. (In general: Flow cytometry measures light scatter and fluorescence of single cells or particles in a stream.)
For test [6], the target named is Casein kinase I isoform delta (Rattus norvegicus) (UniProt Q06486). To be noted: 5 nM.
Chain of Casein kinase I isoform delta (Rattus norvegicus) (Q06486 whole entry, looked up, the tested form may be a part, canonical isoform): as the sequence (P48730 whole entry, looked up, the tested form may be a part, canonical isoform) above, with I381V counted along it
Test [7] in a line: Cell cycle arrest in human AC1-M88 cells assessed as accumulation at G1 phase at 0.38 uM after 48 hrs by propidium iodide staining-based FACS analysis. Type of test: functional.
The nature of test [8]: Cell cycle arrest in human AC1-M88 cells assessed as accumulation at subG1 phase at 0.38 uM after 48 hrs by propidium iodide staining-based FACS analysis. Type of test: functional.
For test [9], the target named is T2, Casein kinase I isoform delta. Nature of the test: Inhibition of CK1delta by Cherenkov counting in presence of 20 uM ATP.
Target sequence in this assay (P48730 whole entry, the tested form may be a part, canonical isoform): as the sequence (P48730 whole entry, looked up, the tested form may be a part, canonical isoform) above
For test [10], the target named is Mitogen-activated protein kinase 10 (Homo sapiens) (UniProt P53779). Description: Inhibition of JNK3 at 10 uM by Cherenkov counting in presence of 20 uM ATP.
Chain of Mitogen-activated protein kinase 10 (Homo sapiens) (P53779 whole entry): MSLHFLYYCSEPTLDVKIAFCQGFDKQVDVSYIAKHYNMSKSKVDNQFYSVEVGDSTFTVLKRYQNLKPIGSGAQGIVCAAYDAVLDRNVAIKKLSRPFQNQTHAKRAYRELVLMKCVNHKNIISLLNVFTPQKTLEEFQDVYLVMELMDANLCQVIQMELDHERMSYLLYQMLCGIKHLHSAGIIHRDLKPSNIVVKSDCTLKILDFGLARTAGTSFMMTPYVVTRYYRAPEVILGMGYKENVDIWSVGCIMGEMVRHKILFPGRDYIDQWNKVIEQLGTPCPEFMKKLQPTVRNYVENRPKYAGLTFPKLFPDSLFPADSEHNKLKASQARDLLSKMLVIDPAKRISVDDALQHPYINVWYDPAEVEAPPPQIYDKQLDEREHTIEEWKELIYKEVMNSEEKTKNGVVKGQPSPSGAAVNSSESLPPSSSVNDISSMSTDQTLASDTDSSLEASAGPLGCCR
The target in test [11] is Mitogen-activated protein kinase 9 (Homo sapiens) (UniProt P45984). Nature of the test: Inhibition of JNK2 at 10 uM by Cherenkov counting in presence of 20 uM ATP.
Chain of Mitogen-activated protein kinase 9 (Homo sapiens) (P45984 whole entry, looked up): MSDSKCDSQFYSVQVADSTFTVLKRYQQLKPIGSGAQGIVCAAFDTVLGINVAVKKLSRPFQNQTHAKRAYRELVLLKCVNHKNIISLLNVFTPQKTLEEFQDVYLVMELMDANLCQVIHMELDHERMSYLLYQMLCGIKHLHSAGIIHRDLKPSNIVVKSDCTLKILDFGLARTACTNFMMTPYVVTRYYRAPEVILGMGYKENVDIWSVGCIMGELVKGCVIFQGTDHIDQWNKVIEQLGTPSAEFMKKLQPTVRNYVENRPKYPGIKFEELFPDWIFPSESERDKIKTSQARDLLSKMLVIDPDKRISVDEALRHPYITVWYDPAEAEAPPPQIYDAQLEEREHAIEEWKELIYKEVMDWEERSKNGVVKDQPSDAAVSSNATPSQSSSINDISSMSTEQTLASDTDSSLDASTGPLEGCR
A short description of test [12]: Cell cycle arrest in human AC1-M88 cells assessed as accumulation at G1 phase at 0.26 uM after 48 hrs by propidium iodide staining-based FACS analysis. Type of test: functional. The method in brief:
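AC1-M88 cells (extravillous trophoblast fused with the Jeg-3 choriocarcinoma mutant AC1-1) were grown in DMEM/F-12 with 10% FCS at 37 °C in humidified 5% CO2. Cells were exposed to compound for 48 h alongside a DMSO control (0.004% final), then fixed and stained with propidium iodide. Cell cycle was read by flow cytometry with the Cycle Test Plus kit.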

Test [13] is described as follows: Cell cycle arrest in human AC1-M88 cells assessed as accumulation at subG1 phase at 0.26 uM after 48 hrs by propidium iodide staining-based FACS analysis. Type of test: functional.
The target of test [14] is T2, Casein kinase I isoform delta. Nature of the test: Inhibition of recombinant CK1delta kinase domain at 10 nM by ATP competitive binding assay.
Target sequence in this assay (P48730 whole entry, looked up, the tested form may be a part, canonical isoform): as the sequence (P48730 whole entry, looked up, the tested form may be a part, canonical isoform) above
For test [15], the target named is Casein kinase I isoform delta (Rattus norvegicus) (UniProt Q06486). Description: Inhibition of GST-fused rat CK1delta at 10 nM by Cherenkov counting in presence of 20 uM ATP.
Test [16] is described as follows: Cell cycle arrest in human AC1-M88 cells assessed as accumulation at S phase at 0.26 uM after 48 hrs by propidium iodide staining-based FACS analysis. Type of test: functional.
In test [17] the target is T2, Casein kinase I isoform delta. Description: Inhibition of recombinant CK1delta kinase domain at 10 nM by ATP competitive binding assay.
Target sequence in this assay (P48730 whole entry, looked up, the tested form may be a part, canonical isoform): as above
Test [18] in a line: Cell cycle arrest in human AC1-M88 cells assessed as accumulation at G2 phase at 0.26 uM after 48 hrs by propidium iodide staining-based FACS analysis. Type of test: functional.
The test system of test [19] is Casein kinase I isoform delta (Rattus norvegicus), Q06486 [M82F]. Description: Inhibition of GST-fused rat CK1delta M82F mutant at 10 nM by Cherenkov counting in presence of 20 uM ATP.

Calls of active or inactive are those of the source. No cut-off for these calls is given here.

Chain of Casein kinase I isoform delta (Rattus norvegicus), Q06486 [M82F] (Q06486 whole entry M82F, the tested form may be a part, canonical isoform): as the sequence (P48730 whole entry, looked up, the tested form may be a part, canonical isoform) above, with M82F, I381V counted along it

Consider `COc1ccc(/C=C/C(=O)Nc2cc(-c3[nH]c(SC)nc3-c3ccc(F)cc3)ccn2)c(OC)c1`, for which the inhibition (as a rule, the change of the read-out against control, counted positive when it falls) in test [1] was “inactive”. Besides, the Activity in [2] is 91%; in test [3] it was 2.41%; in test [5], 3.08%; in [7], 6.3%; in [8] it was 87.1%. Besides, the inhibition in [4] came to 18%. For the same molecule, the inhibition result in [6] is “Active”.

Regarding `CC(C)c1onc(-c2ccc(F)cc2)c1-c1ccncc1`, the IC50 (usually the concentration needed to halve the response being measured) in test [9] turned out to be 230 nM. For the same molecule, the inhibition in [10] stood at 72%; in test [11], 87%.

Regarding `COc1ccc(/C=C/C(=O)Nc2cc(-c3[nH]c([S+](C)[O-])nc3-c3ccc(F)cc3)ccn2)c(OC)c1` (stereo not given), the Activity is 12% in [12]; 77.1% in test [13]; 92% in test [2]; 3.95% in test [16]; 5.32% in test [18]. Further, the inhibition in test [14] and in [17] was 10% each time. For the same molecule, the inhibition result in [15] was “Active”. The inhibition result in test [19] is “inactive”.
